# Rows were chosen to be rich in hits. Some 2.9% of all compounds tested hit in one or more screens of this group.
# SIRT5 inh – blocks human SIRT5 desuccinylation of peptide; Q9NXA8; Purified SirT5, succinyl-peptide AMC, trypsin-coupled fluorescence; inhibition, % at 15 µM; 330,000 tested, 1.1% active; in the data active = inhibition above about 15%; inconclusive = no clear call, values can overlap the other calls
# Target sequence (Q9NXA8 whole entry, looked up): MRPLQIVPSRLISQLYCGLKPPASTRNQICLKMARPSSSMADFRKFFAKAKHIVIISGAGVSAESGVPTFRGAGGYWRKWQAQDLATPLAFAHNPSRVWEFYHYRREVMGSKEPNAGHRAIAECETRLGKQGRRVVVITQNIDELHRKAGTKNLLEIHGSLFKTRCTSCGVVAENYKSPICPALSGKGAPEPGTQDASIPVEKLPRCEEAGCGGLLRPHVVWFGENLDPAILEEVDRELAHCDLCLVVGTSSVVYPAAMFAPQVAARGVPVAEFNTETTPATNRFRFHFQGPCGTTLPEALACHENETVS
# PGC1a acetyl inh – PGC1a acetylation modulation, inhibitor mode | U2OS PGC1a acetylation, AlphaScreen anti-acetyl-lysine; with virally co-expressed GCN5 acetyltransferase | inhibition, % at 15.6 µM | 350,000 tested, 0.17% active;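 active = every replicate shows inhibition of at least 40%; inconclusive = mean inhibition at least 40% but some replicate below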
# S100A4 inh HTS – S100A4-myosin IIA interaction inhibition. 360,000 tested, 0.14% active. inhibition, % at 10.7 µM. S100A4/TAMRA-MyoIIA peptide fluorescence polarization. P26447;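 active = mean inhibition of at least 70% across replicates, with every replicate also reaching that level; inconclusive = mean inhibition reaches 70% but some replicates fall short; inactive = mean inhibition below 70%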
# Target sequence (P26447 whole entry, looked up): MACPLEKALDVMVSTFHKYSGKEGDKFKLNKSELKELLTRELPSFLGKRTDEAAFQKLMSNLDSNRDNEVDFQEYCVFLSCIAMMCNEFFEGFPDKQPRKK
#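 Test system: S100A4 monomer protein. Medium: HEPES buffer with Ca2+, pH 7.2. Reagent: fluorescent myosin IIA peptide, 5 nM. Compound dosing: single-point compound testing. Timing: 5 min between mix addition and reading. Benchmarks: DMSO neutral and TFP positive wells.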
# DENV2 CPE – protects cells from dengue virus 2 cytopathic effect | DENV2-infected cells, cytopathic effect rescue, plate reader | CPE inhibition, % at 9.99 µM | 350,000 tested, 1.7% active | AID 651640; in the data active = CPE inhibition above about 20%, passing the limit was not always enough; inconclusive = no clear call, values can overlap the other calls; tested in BHK-21 cells
# C2C12 statin – protects C2C12 myotubes from simvastatin toxicity; ATP luminescence, 48 h; scaled: DMSO 0, geranylgeraniol control 100; rescue of ATP level, % at 7.49 µM; 330,000 tested, 0.78% active;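 active = mean ATP rescue above about 67%, or every replicate alone reaching that limit, limit read from the data, passing the limit was not always enough; inconclusive = no clear call, values can overlap the other calls; inactive = mean under the limit and some replicate under it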;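 also: myotubes were challenged with 10 µM simvastatin during compound exposure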
# Hits are given with their value; – = inactive; ? = inconclusive; · = not tested or not shown; ! = repeats disagree.
SMILES,SIRT5 inh,PGC1a acetyl inh,S100A4 inh HTS,DENV2 CPE,C2C12 statin
CC(C)(C)OC(=O)N1CCC[C@@H]1C(=O)N1CCC[C@@H]1C(=O)NCc1ccccc1Cl,–,·,–,34,·
Cc1ccc(C(=O)Nc2c(C(=O)N3CCOCC3)cnn2-c2ccccc2)cc1,·,–,·,·,111
CCOC(=O)C1=C(C)N=c2sc(=Cc3ccc(OCC(=O)O)cc3)c(=O)n2C1c1ccc(Cl)cc1 (centres undefined),21,·,–,–,–
CC(C)(C)OC(=O)N1CCC(NC(=O)c2nc[nH]c2C(=O)NCc2ccccc2)CC1,·,–,–,34,–
COc1ccc(S(=O)(=O)Nc2ccc3c(c2)C(=O)N([C@H](C)CO)C[C@@H](C)[C@H](CN(C)C(=O)NC2CCCCC2)OCCCC[C@@H](C)O3)cc1,–,–,–,–,·
COc1ccc(NC(=O)N(C)C[C@H]2OCCCC[C@@H](C)Oc3ccc(NC(=O)Nc4ccc(F)cc4)cc3C(=O)N([C@H](C)CO)C[C@H]2C)cc1,–,–,–,–,·
Cc1nc2cc(NC(=O)c3ccc([N+](=O)[O-])s3)ccc2s1,–,–,–,73,–
CC1(C(=O)NCc2cccc(C(F)(F)F)c2)CCN1Cc1cc2ccccc2o1 (centres undefined),–,–,–,56,–
C[C@H](CO)N1C[C@H](C)[C@@H](CN(C)C(=O)Nc2ccccc2)Oc2ccc(NS(C)(=O)=O)cc2C1=O,–,–,–,–,–
C[C@@H]1CCCCO[C@H](CN(C)C(=O)Nc2ccc(F)cc2)[C@@H](C)CN([C@H](C)CO)C(=O)c2cc(NS(=O)(=O)c3cccs3)ccc2O1,–,–,–,22,–
COc1ccc(CN2C(=O)C3C4C=CC(C4)C3C2=O)cc1 (centres undefined),–,–,–,–,·
CC(=O)N1[C@H](CO)[C@H](c2ccc(-c3ccccc3F)cc2)[C@@H]1CNC(C)C,–,·,–,–,·
N#Cc1c(Cl)cccc1N1CCCC1,–,–,–,–,–
O=C(C[C@@H]1CC[C@H](NC(=O)NC2CCCCC2)[C@H](CO)O1)NCc1ccccc1,–,–,–,–,–
C[C@H](CO)N1C[C@H](C)[C@H](CN(C)C(=O)Nc2ccc(F)cc2)Oc2ncc(C#Cc3ccc(C(F)(F)F)cc3)cc2C1=O,16,–,–,–,?
COc1ccc(-c2noc(-c3ccccc3C(=O)Nc3cccnc3)n2)cc1OC,·,–,·,·,–
COc1ccc2c3c(n(C)c2c1)[C@@H](CO)N(C(=O)Nc1ccc(F)cc1)CC31CCN(C(=O)c2ccccc2F)CC1,–,–,–,40,·
O=C(C1CCOCC1)N1CC2(C1)[C@H](c1ccccc1)[C@@H](CO)N2CCC(F)(F)F,–,–,–,–,·
Cc1ccc(-c2nc3ccccc3[nH]2)cc1NC(=O)c1ccco1,·,–,·,·,116
COc1ccc(CN(C)C[C@H]2OCCCC[C@@H](C)Oc3ccc(NS(=O)(=O)c4ccc(F)cc4)cc3C(=O)N([C@H](C)CO)C[C@@H]2C)cc1,–,–,–,–,·
O=C(C[C@H]1CC[C@H]2[C@@H](COC[C@@H](O)CN2S(=O)(=O)c2cccc(Cl)c2)O1)Nc1ccc(-c2ccccc2)cc1,19,–,–,–,–
O=C(CCCCn1c(=O)c2ccccc2n(CC(=O)NC2CCCC2)c1=O)NC1CCCC1,·,–,·,·,81
CO[C@@H]1CN(C)C(=O)c2ccc(NC(=O)NC(C)C)cc2OC[C@@H](C)N(Cc2ccccc2)C[C@H]1C,–,–,–,–,·
COc1ccc(NC(=O)Nc2ccc3c(c2)C(=O)N([C@@H](C)CO)C[C@@H](C)[C@@H](CN(C)C(=O)Nc2ccc(OC)cc2)O3)cc1,–,–,–,26,–
COc1ccc(CN(CCC#N)C(=S)NC(=O)c2ccccc2)cc1,·,–,·,·,114.0
SMILES,SIRT5 inh,PGC1a acetyl inh,S100A4 inh HTS,DENV2 CPE,C2C12 statin
COc1ccc(NC(=O)Nc2ccc3c(c2)C(=O)N([C@@H](C)CO)C[C@@H](C)[C@H](CN(C)C(=O)C2CCCCC2)OCCCC[C@H](C)O3)cc1,–,–,–,–,?
COc1ccc(C#Cc2ccc([C@@H]3[C@@H](CO)N4CCCCN(C(=O)c5ccncc5)C[C@H]34)cc2)cc1,–,–,–,28,–
Clc1ccccc1CN1CCN(/N=C/C=C\c2ccco2)CC1,28,–,–,–,·
CC(C)NC(=O)N(C)C[C@H]1OCc2cnnn2CCCC(=O)N([C@@H](C)CO)C[C@@H]1C,–,–,–,45,–
COc1ccccc1N(CC(=O)Nc1ccc2c(c1)OCCO2)S(C)(=O)=O,·,–,·,·,122
CO[C@H]1CN(C)C(=O)c2ccc(NS(=O)(=O)c3ccccc3F)cc2OC[C@@H](C)NC[C@@H]1C,–,–,–,–,–
O=C(Nc1ccc2c(c1)[C@@H]1C[C@@H](CC(=O)N3CCOCC3)O[C@@H](CO)[C@@H]1O2)c1ccc2c(c1)OCO2,·,–,·,–,–
COc1ccc(S(=O)(=O)N(C)C[C@@H]2OCCCC[C@H](C)Oc3ccc(NS(=O)(=O)c4ccc(C)cc4)cc3C(=O)N([C@@H](C)CO)C[C@@H]2C)cc1,20,–,–,–,–
CC(=O)c1cccc(NC(=O)CN(c2ccc(F)cc2)S(C)(=O)=O)c1,–,·,–,·,–
COc1cccc(-c2cnc3c(c2)C(=O)N([C@@H](C)CO)C[C@@H](C)[C@H](CN(C)CC2CCCC2)O3)c1,·,–,·,·,–
CCCC#Cc1ccc2c(c1)O[C@@H](CN(C)CC1CCOCC1)[C@@H](C)CN([C@H](C)CO)S2(=O)=O,–,–,–,–,–
O=C(Nc1ccc(F)cc1)N1CC(=O)N2[C@H](CO)[C@H](c3ccc(C#Cc4cccnc4)cc3)[C@@H]2C1,–,–,–,–,·
CO[C@H]1CN(C)C(=O)c2cc(NC(=O)c3cnccn3)ccc2OC[C@H](C)NC[C@H]1C,–,–,–,26.8,–
Cc1ccc(S(=O)(=O)N(C)C[C@@H]2Oc3c(NS(=O)(=O)c4ccccc4)cccc3C(=O)N([C@H](C)CO)C[C@@H]2C)cc1,–,–,–,–,·
C/C=C/c1ccc2c(c1)O[C@H](CN(C)C(=O)c1ccc(F)cc1)[C@@H](C)CN([C@H](C)CO)S2(=O)=O,–,–,–,–,–
Cc1noc(C)c1S(=O)(=O)Nc1ccc2c(c1)C(=O)N([C@@H](C)CO)C[C@H](C)[C@H](CN(C)S(=O)(=O)c1c(C)noc1C)O2,·,–,·,·,–
C[C@H](CO)N1C[C@H](C)[C@H](CN(C)C)Oc2cc(C#CCN(C)C)ccc2S1(=O)=O,–,–,–,–,–
COc1ccc(NC(=O)Nc2ccc3c(c2)C(=O)N([C@H](C)CO)C[C@H](C)[C@@H](CN(C)Cc2ccc4c(c2)OCO4)O3)cc1,16,–,–,–,–
O=C(NCc1ccccc1Cl)C1CCCN(c2ncnc3c2nc2n3CCCCC2)C1 (centres undefined),–,–,–,–,–
CCOC(=O)N1CCN(c2c(N3CCN(c4cc(C)ccc4C)CC3)c(=O)c2=O)CC1,–,–,–,–,102
